# CHOP inhibitor: CHOP inhibition in unfolded protein response; CHO-K1 CHOP-promoter luciferase, tunicamycin-induced, 15-18 h; inhibition, % at 10 µM; 220,000 tested, 3.8% active; AID 2732;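 active = compounds that reduced the stress-induced luciferase reporter signal by more than about 70% of percent inhibition, limit read from the data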;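 also: 0% = tunicamycin plus vehicle and 100% = wells without tunicamycin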
# UPR XBP1 act: activators of adaptive arm of unfolded protein response (XBP1). 330,000 tested, 0.33% active. CHO-XBP1 luciferase reporter, IRE1-XBP1 UPR activation, luminescence; percent of tunicamycin response, DMSO as zero. activation, % at 20 µM. AID 463104;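 active = versus positive control, 20 µM dose yields 30% or more activation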;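 also: 100% = tunicamycin at 10 µg/mL and 0% = DMSO only wells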
#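 Assay system: CHO-XBP1 luciferase reporter cells; Schedule: 6 h treatment, 37 °C; Detection: glow luminescence from Steady-Glo reagent; Benchmarks: high control tunicamycin 10 µg/mL final, low control DMSO vehicle only.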
# CHOP UPR activ: apoptotic UPR (CHOP) activation. AID 449763. 330,000 tested, 0.34% active. CHO-CHOP luciferase reporter, luminescence; percent of tunicamycin response over DMSO baseline. activation, % at 10 µM;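 active = at 10 µM dose, activation of 40% or more, normalized to positive control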;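 also: 100% = tunicamycin at 10 µg/mL and 0% = DMSO alone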
#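 Assay system: CHO cells with stable CHOP pathway luciferase reporter; Buffer or medium: F12 plus 10% serum; Times: 16-18 h cell attachment, then 6 h compound exposure, 37 °C; Signal: luciferase luminescence; Read-out basis: percent activation relative to tunicamycin control; Control set: tunicamycin high control, DMSO low control.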
# Bfl-1 A1 inh: inhibitors of the anti-apoptotic protein A1, read as caspase activation; MEF A1-2A-BIM cells, Caspase-Glo 3/7 luminescence, 3 h; percent of clofoctol response, vehicle zero; 330,000 tested, 0.066% active; caspase activation, % (concentration not given with the values);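 active = over half of replicate activation scores above 10%, or exactly half above 10 with the replicate mean above 10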
# UPR CHOP confirm: apoptotic UPR (CHOP) activation, confirmed; AID 463112; 1,000 tested, 64% active; CHO-CHOP cells, CHOP-luciferase reporter luminescence; percent of tunicamycin response, DMSO as zero; shares compounds with CHOP UPR activ; activation, % at 10 µM; in the data active = activation above about 33%;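 also: 0% = DMSO wells and 100% = tunicamycin 10 µg/mL wells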
# An asterisk follows results filed as active; · = not tested or not shown. The full list was thinned out, with hits kept by preference.
SMILES,CHOP inhibitor,UPR XBP1 act,CHOP UPR activ,Bfl-1 A1 inh,UPR CHOP confirm
OC(COC(c1ccccc1)c1ccccc1)CN1CCc2ccccc2C1 (configuration not stated),42,2,-2,-1,·
COc1ccc(S(=O)(=O)Cc2ccc(C(=O)N3CCN(C4CCCCC4)CC3)o2)cc1,16,-2,-1,0,·
CCOC(=O)CSc1cccc2cccnc12,2,5,231*,0,202*
Oc1[nH]c2ccc(Br)cc2c1N=NC(=S)N1CCOCC1,-51,8,168*,0,102*
CCOc1ccc(N2C(=O)/C(=C/c3cc(OC)c(OC)c(OC)c3)N(CC(=O)OC)C2=S)cc1,-17,-1,2,-2,·
O=C1CC2(CCCCC2)Oc2ccc(F)cc21,·,3,-1,1,·
O=C(Nc1ccc(N2CCOCC2)cc1)c1ccc([N+](=O)[O-])o1,·,0,57*,-6,61*
Cc1ccc(C(C[N+](=O)[O-])Sc2ccc(N)cc2)cc1 (configuration not stated),-9,-4,117*,1,-6
CC(C)(C)c1ccc(/C=C(\c2nc3ccccc3[nH]2)S(=O)(=O)c2ccccc2)cc1,·,11,56*,0,71*
O=C(/C=C/c1c(F)cccc1Cl)c1ccc(O)cc1,-79,-3,60*,0,2
Cc1ccc(-c2nn3c(C)nnc3s2)cc1NC(=O)c1ccc(-c2ccc(Cl)cc2Cl)o1,81*,51*,46*,0,35*
Oc1ccc(-c2cn3ccccc3n2)cc1O,·,-1,155*,-6,33*
FC(F)(F)c1cccc(NC(=S)NNC(=S)Nc2cccc(C(F)(F)F)c2)c1,-6,0,4,0,·
CCCN1C(=O)c2ccccc2NC1c1ccc(Cl)c(Cl)c1 (configuration not stated),·,-6,0,0,·
O=C(CCN1C(=O)C2C3C=CC(C4CC34)C2C1=O)Oc1cccc2cccnc12 (configuration not stated),48,10,72*,0,60*
Cc1ccc(-c2[nH]nc(N)c2N=Nc2ccccc2C)cc1,60,2,1,0,·
Cc1cccc(C(C(N)=O)c2ncc(C(F)(F)F)cc2Cl)c1 (configuration not stated),3,1,0,1,·
CN1CCC(NC(=S)NC2CC2)CC1,-12,-6,87*,0,-1
Cc1cccc(CSc2cccc3cccnc23)c1,0,5,407*,-3,254*
Cc1cnnn1-c1ccc(C(=O)CCl)cc1,92*,-7,132*,0,-9
CCNC(=S)N1CCN(C(=O)C(Cc2ccccc2)NC(C)=O)CC1 (configuration not stated),-5,-4,52*,0,0
COC(=O)c1ccc(NC(=O)CN2CCOCC2)cc1,8,-1,2,0,·
CCN1/C(=C\c2ccc3cc(C)ccc3[n+]2CC)Sc2cc(C)c(C)cc21,55,·,·,·,·
c1ccc(-c2csc3ncnc(NCc4ccccn4)c23)cc1,42,5,-1,0,·
CCCCC(=O)N=c1sc2cc([N+](=O)[O-])ccc2n1C,17,0,2,0,·
SMILES,CHOP inhibitor,UPR XBP1 act,CHOP UPR activ,Bfl-1 A1 inh,UPR CHOP confirm
COc1ccccc1NC(=O)c1ccc(S(=O)(=O)N2CCCC(C)C2)cc1 (configuration not stated),·,-6,-1,-1,·
Cc1nnc(NC(=O)C2CCCN(S(=O)(=O)c3ccccc3C(F)(F)F)C2)s1 (configuration not stated),39,-3,-2,-1,·
COc1ccc(N(C(=O)c2ccco2)S(=O)(=O)c2cccs2)cc1,39,12,-2,0,·
Cc1cc(C(=O)CCl)c(C)n1CCc1ccccc1,33,6,196*,1,204*
CC1=CN2C(=N)/C(=C/c3cn(CCCOc4ccccc4C)c4ccccc34)C(=O)N=C2S1,62,29,44*,1,29
COc1ccc(N2CCN(CCCNC(=O)C3CCC(CNc4nc(=S)[nH]c5ccccc45)CC3)CC2)cc1 (configuration not stated),39,-2,0,0,·
CC(=O)Nc1ccc(S(=O)(=O)Nc2cccc(C(=O)Nc3ccccc3C(=O)O)c2)cc1,·,-5,3,-1,·
COc1ccccc1-c1nnc(NC(=O)C(C)SC2=NCCS2)s1 (configuration not stated),57,-1,2,0,·
CCc1nnc(NC(=O)c2nc(S(=O)(=O)Cc3cccc(C)c3)ncc2Cl)s1,·,-11,72*,1,30
CC(=O)Nc1ccc(S(=O)(=O)c2ccc(C)cc2)cc1,5,-2,-2,0,·
CC(=O)N(C1CC(C)C(C#N)(C#N)C1(C#N)C#N)N(C)C (configuration not stated),92*,-7,72*,0,-9
COc1ccc(CCNc2cc(N3CCN(C(=O)c4ccccc4F)CC3)ccc2[N+](=O)[O-])cc1OC,-14,7,-4,-1,·
CCN(CC)c1ccc(/C=C2\SC(=O)N(C(C)C)C2=O)o1,-69,-4,112*,2,15
S=C1SCN(Cc2ccco2)CN1Cc1ccco1,-147,7,59*,1,47*
COc1cc(CNc2ccc3[nH]c(=O)[nH]c3c2)cc(Br)c1OCc1ccc(F)cc1,·,2,67*,1,28
Nc1nonc1-n1nnc(C(=O)N/N=C/c2ccoc2)c1CSc1ccc(Cl)cc1,·,-2,1,0,·
Oc1[nH]c2ccccc2c1N=NC(=S)N1CCOCC1,4,18,254*,-1,229*
O=C(N/N=C/c1cccc2cccnc12)c1ccccc1O,46,3,347*,0,559*
Cc1[nH]c2ccccc2c1/C=N/NC(=O)Cc1cccs1,35,3,0,0,·
CCC(C)Nc1nc(-c2ccccn2)nc2ccccc12 (configuration not stated),·,11,47*,2,21
COc1ccc(-c2nn3c(-c4ccccc4)nnc3s2)cc1,60,4,0,0,·
CCOC(=O)COc1ccc2c(C#N)c3ccccn3c2c1,6,·,·,·,·
COc1ccc2c(CC(=O)Nc3ccc(OC)nc3)coc2c1,-2,-3,1,0,·
CCOC(=O)c1cc(-c2ccc(/C=C3/C(=O)N(c4ccc(C(=O)O)cc4)N=C3C)o2)ccc1Cl,·,6,87*,0,135*
Cc1ccc(C)c(NC(=S)N=Nc2c(O)n(C)c3ccc(S(=O)(=O)N4CCOCC4)cc23)c1,-21,-1,37,1,·
O=C(Nc1ccc(S(=O)(=O)N2CCCC2)cc1)c1ccc([N+](=O)[O-])o1,·,-3,47*,2,91*

# Compound activity as filed in PubChem BioAssay.
